In one data set the test system is A549. Description: Antiproliferative activity against human A549 cells after 48 hrs by MTT assay. It is filed as functional, cell-based. Particulars: A549, 48 h. The essentials: (§1)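 Cells seeded at 5.0×10^3 per well and exposed to a range of compound concentrations for 48 h. MTT (2.5 mg/mL solution) was then added for 4 h, formazan was dissolved in DMSO, and OD was read at 570 nm. HL-60 was grown in RPMI-1640 with 10% FBS, the other lines in DMEM with 10% FBS, at 37 °C and 5% CO2. Triplicates; IC50 taken from mean OD versus concentration curves.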
In general terms: Formazan colour is commonly taken as a measure of viable cells.

Data set [1] relates to SiHa. As to the kind of experiment: Antiproliferative activity against human SiHa cells after 48 hrs by MTT assay. In kind it is functional, cell-based. The essentials: as §1
Data set [2] concerns the target Quadruplex DNA. Description: Binding affinity to HTG21 telomeric G-quadruplex DNA (unknown origin) by SPR method. It is filed as nucleic-acid assay. Put shortly:
(§2)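 SPR: biotinylated HTG21 or hairpin DNA (200 nM) was folded in 50 mM Tris-HCl pH 7.4 with 100 mM KCl and captured to about 1,000 RU on an NLC chip against a blank reference cell. Ligand at 0.625–40 µM was injected at 25 µL/min (400 s association, 300 s dissociation) at 25 °C. The chip was regenerated with 1 M KCl and blank sensorgrams were subtracted.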
For orientation: In SPR one partner is held on a chip, and binding of the other changes the refractive index at the surface.

The subject of data set [3] is Quadruplex DNA. Description: Stabilization of F21T telomeric G-quadruplex DNA (unknown origin) assessed as change in melting temperature at 1 uM by FRET assay. It is filed as nucleic-acid assay. The essentials: (§3)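 FRET melting: 0.2 µM F21T or F10T (FAM/TAMRA-labelled), with or without 1.0 µM ligand, in 10 mM Tris-HCl pH 7.4 with 60 mM KCl. Excitation 470 nm, emission 530 nm, read every 1 °C from 37–99 °C at 1 °C/min with a 30 s hold. ΔTm = Tm(DNA+ligand) − Tm(DNA).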

Data set [4] has as its system U2OS. As to the kind of experiment: Antiproliferative activity against human U2OS cells after 48 hrs by MTT assay. It is filed as functional, cell-based. The essentials:
as §1

The test system of another data set is HeLa. Description: Antiproliferative activity against human HeLa cells after 48 hrs by MTT assay. In kind it is functional, cell-based. Put shortly: as §1
Data set [5] can be described thus: Binding affinity to hairpin duplex DNA (unknown origin) by SPR method. Put shortly:
as §2

A short description of data set [6]: Stabilization of F10T hairpin duplex DNA (unknown origin) assessed as change in melting temperature at 1 uM by FRET assay. Put shortly: as §3
A further data set deals with HL-60. As to the kind of experiment: Antiproliferative activity against human HL60 cells after 48 hrs by MTT assay. It is filed as functional, cell-based. Particulars: HL-60, 48 h. The essentials: as §1
Data set [7] deals with Quadruplex DNA. Description: Stabilization of F21T telomeric G-quadruplex DNA (unknown origin) at 1 uM in presence of non-fluorescent duplex DNA ds26 by FRET assay. It is filed as nucleic-acid assay. Put shortly: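 Competition FRET: 0.2 µM F21T with 1 µM ligand, plus or minus unlabelled duplex ds26 at 3 µM (15-fold) or 10 µM (50-fold), in 10 mM Tris-HCl pH 7.4 with 60 mM KCl. Melting monitored at 470/530 nm over 37–99 °C.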

A further data set relates to Mus musculus. As to the kind of experiment: Toxicity in BALB/C-nu/nu mouse xenografted with human SiHa cells assessed as decrease in body weight at 1 mg/kg, ip administered daily for 3 weeks measured everyday during compound dosing. In kind it is organism-based. Particulars: in vivo, 504 h. The essentials: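 SiHa cells (1×10^7 per 100 µL, serum-free DMEM) were injected subcutaneously. Grown tumors were divided into pieces and implanted into BALB/C-nu/nu mice. Caliper volume (1/2 × L × W²) and body weight were recorded daily; tumors were weighed at the end.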

The test system of data set [8] is SiHa. As to the kind of experiment: Cell cycle arrest in human SiHa cells at 1 uM after 12 hrs by propidium iodide staining-based flow cytometric method. It is filed as functional. The essentials:
(§4)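 SiHa or U2OS cells (2.0×10^5 per well) were treated with compound or DMSO for 12 h, fixed in ice-cold 70% ethanol overnight, and stained with 50 µg/mL PI plus RNase A for 30 min at room temperature in the dark. 10,000 events were collected by flow cytometry to give the phase distribution.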
(In general: Flow cytometry measures light scatter and fluorescence of single cells or particles in a stream.)

The subject of data set [9] is U2OS. Description: Cell cycle arrest in human U2OS cells at 1 uM after 12 hrs by propidium iodide staining-based flow cytometric method. It is filed as functional. The essentials: as §4
Data set [10] is described as follows: Inhibition of telomerase (unknown origin) by TRAP-LIG assay. Also noted: species or system Homo sapiens.
Data set [11] concerns Quadruplex DNA. Description: Stabilization of telomeric G-quadruplex DNA in human SiHa cells assessed as increase in BG4 foci per nucleus at 2 uM after 24 hrs by DAPI staining-based immunofluorescence method relative to control. In kind it is cell-based. The essentials: (§5)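 Cells were treated 24 h with 2 µM compound or 0.1% DMSO, then fixed (4% paraformaldehyde), permeabilized (0.5% Triton X-100) and blocked (5% goat serum). Staining used BG4 (80 ng/µL, 37 °C 3 h) with anti-FLAG, and/or γ-H2AX, TRF2 or POT1 antibodies at 4 °C overnight. Alexa 488/555 secondaries and DAPI followed. Foci or co-localized foci per nucleus were counted by confocal microscopy; mean ± SEM, two-tailed unpaired t test.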

Data set [12] can be described thus: Binding affinity to hairpin duplex DNA (unknown origin) at 40 uM by SPR method. Put shortly:
as §2

Data set [13] has as its system Quadruplex DNA. Description: Stabilization of telomeric G-quadruplex DNA in human SiHa cells assessed as induction of DNA damage response by measuring gamma-H2AX foci formation per nucleus at 2 uM after 24 hrs by DAPI staining-based immunofluorescence method relative to control. In kind it is cell-based. The essentials: as §5
Data set [14] relates to Quadruplex DNA. As to the kind of experiment: Stabilization of telomeric G-quadruplex DNA in human U2OS cells assessed as increase in BG4 foci per nucleus at 2 uM after 24 hrs by DAPI staining-based immunofluorescence method. It is filed as cell-based. The essentials:
as §5

pIC50, pKd: −log10 of the molar value. Active and inactive are the calls of the source. The calls are words filed in the database; no cut-off is given here.

Broadly, the pIC50 is −log10 of the IC50, conventionally taken in molar units. A higher pIC50 goes with a low IC50. Broadly, the pKd is the negative decadic logarithm of the Kd, by convention in mol/L. High values mean a low Kd, low ones a high Kd. Broadly, the ΔTm is the shift of the melting midpoint relative to a reference. With `CN1CCN(c2cc3c(cc2F)/C(=C/c2nc4cc(NCCN5CCCCC5)c(F)cc4c(=O)[nH]2)C(=O)N3)CC1`, the pIC50 is 5.85 in the data set with A549; 5.36 with SiHa [1]; 5.28 in the data set on U2OS [4]; 5.55 in the data set on HeLa; 5.54 in the data set on HL-60. Besides, the pKd at Quadruplex DNA [2] is 5.06; in data set [5] it was 4.80. For the same compound, the ΔTm with Quadruplex DNA [3] was found to be 21.4 °C; in data set [6], 0.2 °C.
For the compound `CN(C)CCCNc1c2ccccc2nc2c1[nH]c1ccccc12`, the result with Quadruplex DNA [7] was inactive. For the same compound, the ΔTm with Quadruplex DNA [3] was 11.6 °C; in [6], 5.2 °C.
Turning to `COc1cccc2c1C(=O)c1c(O)c3c(c(O)c1C2=O)C[C@@](O)(C(=O)CO)C[C@@H]3O[C@H]1C[C@H](N)[C@H](O)[C@H](C)O1` [DOXORUBICIN], the Activity result with Mus musculus is on record as “Toxic”.
Consider `CN(C)CCNc1cc2nc(/C=C3\C(=O)Nc4cc(N5CCN(C)CC5)c(F)cc43)[nH]c(=O)c2cc1F`, for which the pIC50 with A549 was 5.22; in the data set on SiHa [1] it was 4.94; in the data set with U2OS [4], 5.24; with HeLa, 5.11; in the data set on HL-60 it was 5.55. Moreover, the pKd on Quadruplex DNA [2] was 5.21; in [5], 4.82. For the same compound, the values for the ΔTm (with Quadruplex DNA [3]; in data set [6]) were 22.5 °C and 0.3 °C, respectively.
On to `CN(C)CCCNc1ccc2c(=O)[nH]c(/C=C3\C(=O)Nc4ccccc43)nc2c1`, for which the result in the data set on Quadruplex DNA [7] was Active. Moreover, the result (in the data set with SiHa [8]; with U2OS [9]; in the data set with Quadruplex DNA [11]; in [12]; in the data set on Quadruplex DNA [13]; in the data set with Quadruplex DNA [14]) was inactive. The pIC50 is 4.71 with A549; 4.56 with SiHa [1]; 4.69 with U2OS [4]; under 4.40 in data set [10]; 4.37 in the data set on HeLa; 5.39 in the data set on HL-60. On Quadruplex DNA [2], this compound showed a pKd of under 4.40. Further, the ΔTm stood at 8.4 °C in the data set on Quadruplex DNA [3] and 0.1 °C in [6].
On to `CN(C)CCCNc1cc2nc(/C=C3\C(=O)Nc4cc(N(C)CCCN(C)C)c(F)cc43)[nH]c(=O)c2cc1F`, for which the pIC50 is 4.84 in the data set with A549; 5.54 with SiHa [1]; 5.08 in the data set with U2OS [4]; 5.15 with HeLa; 5.19 with HL-60. In addition, at Quadruplex DNA [2], the pKd was 4.74. Also, the values for the ΔTm (in the data set on Quadruplex DNA [3]; in [6]) were 18.2 °C and 0.3 °C, respectively. The result in [12] was inactive.
Take `CN(C)CCCN(C)c1cc2c(cc1F)/C(=C/c1nc3cc(N4CCN(C)CC4)c(F)cc3c(=O)[nH]1)C(=O)N2`: the pIC50 in the data set on A549 was 4.98; with SiHa [1], 5.46; with U2OS [4], 5.03; with HeLa it was 4.89; with HL-60, 5.49. The compound further had a pKd at Quadruplex DNA [2] of under 4.40. Besides, the ΔTm amounted to 15.6 °C in the data set with Quadruplex DNA [3] and 0.2 °C in data set [6]. Further, the result in data set [12] was inactive.
Take `CN(C)CCCNc1cc2nc(/C=C3/C(=O)Nc4cc(N5CCN(C)CC5)ccc43)n(C)c(=O)c2cc1F`: the pIC50 is 4.81 in the data set on A549; 4.85 with SiHa [1]; 4.90 in the data set on U2OS [4]; 4.85 in the data set on HeLa; 4.51 in the data set with HL-60. Besides, the pKd on Quadruplex DNA [2] is 4.52; in [5], under 4.40. For the same compound, the ΔTm is 7.4 °C in the data set on Quadruplex DNA [3] and 0.1 °C in data set [6].
With `CN(C)CCCN(C)c1cc2c(cc1F)/C(=C/c1nc3cc(NCCN(C)C)c(F)cc3c(=O)[nH]1)C(=O)N2`, the pIC50 in the data set with A549 is 4.91; with SiHa [1], 5.12; in the data set with U2OS [4], 5.04; in the data set on HeLa, 4.65; with HL-60 it was 5.25. Also, the pKd on Quadruplex DNA [2] is 4.85. Also, the results for the ΔTm (in the data set on Quadruplex DNA [3]; in data set [6]) were 20.1 °C and 0.3 °C, respectively. Besides, the result in [12] was inactive.
As for `CN1CCN(c2ccc3c(c2)NC(=O)/C3=C\c2nc3cc(NCCN4CCCC4)c(F)cc3c(=O)[nH]2)CC1`, the pIC50 is 5.39 in the data set with A549; 4.96 with SiHa [1]; 5.19 in the data set with U2OS [4]; 4.76 with HeLa; 5.44 in the data set with HL-60. Besides, on Quadruplex DNA [2], the pKd was under 4.40. Besides, the figures for the ΔTm (in the data set with Quadruplex DNA [3]; in data set [6]) were 18.6 °C and 0.2 °C, respectively. Further, the result in [12] was inactive.
For the compound `CN(C)CCCNc1cc2nc(/C=C3\C(=O)Nc4cc(N5CCN(C)CC5)c(F)cc43)[nH]c(=O)c2cc1F`, the result with Quadruplex DNA [7] was Active. Further, the pIC50 in the data set with A549 was 5.23; in the data set on SiHa [1], 5.31; with U2OS [4], 5.05; in [10], 4.91; in the data set with HeLa, 4.75; with HL-60, 5.42. Also, the pKd on Quadruplex DNA [2] was 5.12. Also, the ΔTm in the data set with Quadruplex DNA [3] is 24.6 °C; in [6], 0.1 °C. Further, the outcome in data set [12] was inactive.
Turning to `CN1CCN(c2cc3c(cc2F)/C(=C/c2nc4cc(NCCCn5ccnc5)c(F)cc4c(=O)[nH]2)C(=O)N3)CC1`, the pIC50 in the data set on A549, in the data set with SiHa [1], with U2OS [4], in the data set on HeLa and in the data set with HL-60 was under 4.30 throughout. The compound also gave a pKd on Quadruplex DNA [2] of 4.68. For the same compound, the ΔTm turned out to be 11.5 °C in the data set on Quadruplex DNA [3] and 0.5 °C in data set [6]. The result in [12] was inactive.
Take `O=C1Nc2ccccc2/C1=C/c1nc2cc(NCCCN3CCOCC3)c(F)cc2c(=O)[nH]1`: the pIC50 with A549, in the data set on SiHa [1], with U2OS [4], in the data set with HeLa and with HL-60 was under 4.30 each time. At Quadruplex DNA [2], this compound had a pKd of under 4.40. For the same compound, the ΔTm in the data set on Quadruplex DNA [3] is 8.6 °C; in data set [6] it was 0.1 °C. Besides, in data set [12], the outcome was inactive.

The values are drawn from ChEMBL document CHEMBL4177752, “Discovery of Novel Schizocommunin Derivatives as Telomeric G-Quadruplex Ligands That Trigger Telomere Dysfunction and the Deoxyribonucleic Acid (DNA) Damage Response” (J Med Chem, 2018).
